# NSD2 HMT inh – NSD2 histone methyltransferase inhibitors, primary screen, biochemical, AlphaScreen, single concentration, set 2 | Histone-lysine N-methyltransferase NSD2 (Homo sapiens), O96028 | NSD2 peptide methylation, 120 min | inhibition, % at 12.5 µM | actives 0.54% (n = 310,000) | AID 743445, 2014; in the data active = inhibition above about 50%
# UHRF1 MBD2 ctr – UHRF1 methylated DNA binding inhibitors, primary screen, counter-screen for MBD2 inhibitor project, biochemical, TR-FRET, human UHRF1, single concentration; E3 ubiquitin-protein ligase UHRF1 (Homo sapiens), Q96T88; UHRF1 binding to methylated oligo; inhibition, % at 4.4 µM; actives 0.75% (n = 370,000); AID 687016, 2013; in the data active = inhibition above about 21%;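 also: UHRF1 SRA domain binding a hemimethylated CpG hairpin DNA probe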
# TDP2 inh – human TDP2 enzyme inhibitors, primary screen, biochemical, epi absorbance, recombinant enzyme; T5PNP hydrolysis, p-nitrophenol absorbance 415 nm; inhibition, % at 12.8 µM; actives 0.34% (n = 370,000); Tyrosyl-DNA phosphodiesterase 2 (Homo sapiens), O95551;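 active = inhibition above the mean of all tested compounds plus 3 SD, set per campaign, cut at about 25% in these data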
#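 System – recombinant human TDP2 · Amount – 120 nM TDP2 per well · Buffer or medium – Mg2+-containing Tris-HCl buffer, pH 7.5 · Reagent – T5PNP substrate, 5 mM · Dosing – 12.8 µM single point, 1% DMSO · Incubation – 2 h at 37 °C · Measured by – epi absorbance · Read-out basis – percent inhibition · Benchmarks – high control without enzyme, low control DMSO plus TDP2 · Repeats – singlicate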
# CASP6 VEID inh – human caspase-6 inhibitors, primary screen, biochemical, VEID-R110 fluorescence, single point, set 2; actives 0.53% (n = 350,000); purified caspase-6, Z-VEID-R110 cleavage fluorescence; inhibition, % at 12.5 µM; AID 686996, 2013; P55212;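 active = mean inhibition across replicates at least about 35%, with every replicate also reaching that limit, limit read from the data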
# MBD2 DNA inh – inhibitors of MBD2 binding to methylated DNA, primary screen, biochemical, TR-FRET, DNA-binding domain, human | Methyl-CpG-binding domain protein 2 (Homo sapiens), Q9UBB5 | MBD2 binding to methylated oligonucleotide | inhibition, % at 4.4 µM | actives 0.31% (n = 370,000) | AID 686964, 2013; in the data active = inhibition above about 13%
# LEDGF integ inh – blockers of LEDGF/p75-dependent integrase strand transfer – biochemical, TR-FRET, high throughput, primary screen; inhibition, % at 3.7 µM; actives 0.64% (n = 370,000); AID 743269, 2014; TR-FRET IN-LEDGF/p75 DNA integration, Eu/Cy5;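 active = inhibition above the screen-wide mean plus 3 SD, cut at about 13% in these data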;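 also: signal is the Cy5 over europium emission ratio at 671 and 618 nm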
# Hits are given with their value; – = inactive; · = no result given. Hits are enriched below; roughly 1.8% of the tested compounds scored in any of these assays.
SMILES,NSD2 HMT inh,UHRF1 MBD2 ctr,TDP2 inh,CASP6 VEID inh,MBD2 DNA inh,LEDGF integ inh
COc1cc(NC(=O)CCc2nnc3ccc(N4CCCC4)nn23)cc(OC)c1OC,–,23,–,–,–,–
Cc1cc(Cl)ccc1OC(C)C(=O)Nc1ccccc1N1CCOCC1 (centres undefined),–,21,–,·,–,–
CC(C)N=C(Nc1cccnc1)c1ccccc1,–,–,–,39,–,–
CCn1cc(CCC(=O)NCc2ccccc2OC)c2ccccc21,–,22,–,–,–,–
CC1=C(C#N)C(c2ccc3ncccc3c2)C(C#N)=C(C)N1,–,28,–,–,–,–
COc1cc(/C=C(\C#N)C(N)=O)ccc1OCc1c(C)no[n+]1[O-],–,–,–,–,–,–
O=C(CCC(=O)Nc1ccc(F)cc1)N/N=C/c1ccc(O)cc1O,–,24,–,–,–,–
O=C(C[C@H]1CC[C@@H](NS(=O)(=O)c2ccc(F)cc2)[C@@H](CO)O1)NCc1ccccc1F,·,·,·,–,·,·
COc1cc(/C=N/Nc2ccc(C(=O)O)cc2)ccc1O,·,–,–,39,–,–
O=C(O)c1cccc(Nc2ccnc(Nc3cccc(C(=O)O)c3)n2)c1,–,–,–,35.4,–,–
COCC(=O)Nc1ccc2c(c1)OC[C@H](C)N(Cc1cccnc1)C[C@@H](C)[C@H](OC)CN(C)C2=O,·,·,·,–,·,·
CN1CCN(CCCCOc2ccc(Br)cc2)CC1,·,–,–,–,–,–
COc1ccc(Br)cc1C1CC(=O)N2CN(C)CSC2=C1C#N (centres undefined),·,–,–,35,–,–
O=C1Nc2ccccc2C1=Nc1cccc([N+](=O)[O-])c1,–,–,–,–,–,–
CC1=NN(c2ccccc2)C(=O)C1/C=C1/NC(=S)NC1=O (centres undefined),–,–,–,–,–,–
CC(=O)OCC1=C(C(=O)O)N2C(=O)[C@@H](NC(=O)CSc3ccncc3)[C@H]2SC1,–,–,–,38.4,–,–
Cc1ccc(SCCC(=O)Nc2ccccc2C(=O)NC(C)C)cc1,–,22,–,·,–,–
Cc1ccc(CNC(=O)Cc2ccc(-n3cccc3)cc2)cc1,–,–,–,·,–,–
Cc1oc(-c2ccc(F)cc2)cc1-c1nn2c(-c3ccoc3C)nnc2s1,·,40,–,·,14,38
COc1ccc(CCNC(=O)COc2ccc([N+](=O)[O-])cc2)cc1,–,–,–,–,–,–
O=C1Nc2ccccc2C1=Nc1cccc(Cl)c1,–,–,–,–,–,–
CC(=O)Nc1ccc(NC(=O)C(C)OC(=O)CNS(=O)(=O)c2cccc(Cl)c2)cc1 (centres undefined),–,52.0,–,–,–,–
CCCNC(=O)N(C)C[C@H]1Oc2cc(-c3ccc(C)cc3)ccc2S(=O)(=O)N([C@@H](C)CO)C[C@H]1C,·,·,·,–,·,·
COc1ccc(-n2c(CN3CCC(C(N)=O)CC3)nc3ccc([N+](=O)[O-])cc3c2=O)c(OC)c1,–,–,–,–,–,23
O=C(COc1ccc(Cl)cc1)OCc1ccc(Cl)cc1,–,40,–,–,–,–
SMILES,NSD2 HMT inh,UHRF1 MBD2 ctr,TDP2 inh,CASP6 VEID inh,MBD2 DNA inh,LEDGF integ inh
O=C(COC(=O)c1ccc([N+](=O)[O-])o1)NCCCc1ccccc1,–,–,–,49,–,–
CN1CCN(C(=O)C[C@@H]2C[C@@H]3c4cc(NC(=O)Nc5ccc(C(F)(F)F)cc5)ccc4O[C@@H]3[C@H](CO)O2)CC1,·,·,·,–,·,·
Cc1noc(C)c1NC(=O)Nc1ccc2c(c1)C(=O)N([C@@H](C)CO)C[C@@H](C)[C@H](CN(C)C(=O)CCCN(C)C)OCCCC[C@H](C)O2,·,·,·,–,·,·
Cc1sc2nc3n(c(=O)c2c1C)CCCS3,–,–,–,·,–,–
COC(=O)[C@H]1[C@H](CO)[C@H]2Cn3c(cccc3=O)[C@H]2N1CC1CCCC1,·,·,·,–,·,·
CCC(CC)C(=O)N(C)c1c(C)nc2c(OCc3ccc(C(F)(F)F)cc3)cccn12,–,–,–,–,–,–
Cc1ccc(/C=C2\C(=N)N3N=C(CC(=O)N4CCCCC4)SC3=NC2=O)cc1,–,–,–,–,–,–
COc1cc(-c2c(C(=O)c3ccccc3)[nH]c(N)c2C(N)=O)ccc1F,·,95,–,–,–,–
CN=c1scc(-c2cccs2)n1/N=C/c1ccccc1O,–,–,–,–,–,–
COc1ccc(S(=O)(=O)Nc2ccc3c(c2)CC(=O)N([C@@H](C)CO)C[C@@H](C)[C@H](CN(C)C(=O)Nc2cccc4ccccc24)O3)cc1,·,·,·,–,·,·
COc1cccc(CN2CC(C(=O)N(C)Cc3nc4ccc(F)cc4[nH]3)CCC2=O)c1 (centres undefined),–,24.6,–,–,–,–
CCc1ccccc1NC(=O)CCS(=O)(=O)c1ccc(Br)cc1,–,–,–,–,–,–
CCC(C)Nc1nc2c(C)cccn2c(=O)c1C=Nc1ccc(OC)cc1 (centres undefined),–,–,–,41.0,–,–
O=C(COC(=O)c1ccc(Br)o1)Nc1ncc([N+](=O)[O-])s1,–,–,–,48,–,–
CCn1cc(CCCC(=O)NCc2ccccc2OC)c2ccccc21,–,–,–,–,–,–
CCOC(=O)C(Cc1ccc(OC)c([N+](=O)[O-])c1)NC(=O)CCC(=O)Nc1ccc(OC)cc1 (centres undefined),–,28,–,–,–,–
CC(C)NC(=O)N1[C@H](CO)[C@@H](c2ccccc2)C12CN(C(=O)Cc1cccnc1)C2,·,·,·,42.0,·,·
O=C(O)c1ccc(-c2ccc(/C=C3\NC(=O)N(Cc4ccc(Cl)cc4)C3=O)o2)cc1Cl,129,77,–,65,22,29
O=C(CSc1nc2ccccc2s1)N1CCCCC1,–,42,–,–,–,–
CC1=NN(c2ccccc2)C(=O)/C1=C\c1ccc(Oc2ccc([N+](=O)[O-])cc2[N+](=O)[O-])cc1,·,–,78.0,–,15.2,31.4
